High-throughput results (PubChem)
Most compounds without a hit are left out; they make up all but 2.6% or so of the library.
FGF22 binding = binders of human FGF22 protein, primary screen, FGF22 synaptogenesis inhibitor project, biophysical, thermal shift, single point | Fibroblast growth factor 22 (Homo sapiens), Q9HCT0 | recombinant FGF22 thermal shift, SYPRO orange fluorescence; percent of sucrose octasulfate shift, DMSO zero | activity (Tm shift, normalised), % at 9.99 µM | 340,000 compounds, 1.5% hits | AID 651658, 2012;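 active means mean Tm shift, scaled 0 neutral to 100 positive control, at about 1.3% or above, every replicate too, limit read from the data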
SIRT5 inh = SIRT5 desuccinylase inhibitors, primary screen, biochemical, fluorescence imaging, single point, set 5; 330,000 compounds, 1.1% hits; AID 652115, 2013; NAD-dependent protein deacylase sirtuin-5, mitochondrial (Homo sapiens), Q9NXA8; inhibition, % at 15 µM; Purified SirT5, succinyl-peptide AMC, trypsin-coupled fluorescence; in the data active means inhibition above about 15%
NSD2 inh = NSD2 histone methyltransferase inhibitors, primary screen, biochemical, AlphaScreen, single concentration, set 2 | AID 743445, 2014 | inhibition, % at 12.5 µM | NSD2 peptide methylation, 120 min | 310,000 compounds, 0.54% hits; in the data active means inhibition above about 50%
UCH37 DUB inh = inhibitors of human UCH37 deubiquitinase, primary screen, biochemical, Ub-AMC cleavage, fluorescence. 330,000 compounds, 0.33% hits. purified proteasome/UCH37. AID 588478, 2011. Ubiquitin carboxyl-terminal hydrolase isozyme L5 (Homo sapiens), Q9Y5K5. inhibition, % (concentration not given with the values);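 active means mean inhibition over replicate wells above about 20%, limit read from the data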;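 further: 0% = compound-free wells with enzyme and 100% = wells lacking proteasome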
Target sequence (Q9Y5K5 whole entry, looked up): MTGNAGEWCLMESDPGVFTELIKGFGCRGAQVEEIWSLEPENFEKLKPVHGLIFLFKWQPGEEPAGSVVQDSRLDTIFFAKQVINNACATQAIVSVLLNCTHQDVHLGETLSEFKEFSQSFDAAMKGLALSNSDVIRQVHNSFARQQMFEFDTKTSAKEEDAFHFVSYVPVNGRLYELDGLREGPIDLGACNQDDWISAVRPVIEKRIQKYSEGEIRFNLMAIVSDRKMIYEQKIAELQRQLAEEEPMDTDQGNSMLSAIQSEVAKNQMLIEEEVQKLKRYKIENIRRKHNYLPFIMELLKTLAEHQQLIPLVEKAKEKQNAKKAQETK
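Material: Human UCH37 enzyme supplied as purified proteasome complex | Schedule: 30 min preincubation with enzyme, 25 min cleavage at room temperature | Detection: AMC fluorescence 355/460 nm | Measure: % inhibition of Ub-AMC cleavage fluorescence | Controls: Wells without proteasome as full block, compound-free enzyme plus substrate as uninhibited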
CASP6 VEID inh = human caspase-6 inhibitors, primary screen, biochemical, VEID-R110 fluorescence, single point, set 2; purified caspase-6, Z-VEID-R110 cleavage fluorescence; inhibition, % at 12.5 µM; 350,000 compounds, 0.53% hits; AID 686996, 2013; P55212;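 active means mean inhibition across replicates at least about 35%, with every replicate also reaching that limit, limit read from the data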;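 further: 0% = median of neutral control wells and 100% = no fluorescence left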
Target sequence (P55212 24-179 limits assumed): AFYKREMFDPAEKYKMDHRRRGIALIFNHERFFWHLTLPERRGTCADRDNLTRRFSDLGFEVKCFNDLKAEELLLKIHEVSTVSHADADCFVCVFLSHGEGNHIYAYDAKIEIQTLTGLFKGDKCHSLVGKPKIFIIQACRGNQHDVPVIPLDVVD
Target sequence (P55212 194-293 limits assumed): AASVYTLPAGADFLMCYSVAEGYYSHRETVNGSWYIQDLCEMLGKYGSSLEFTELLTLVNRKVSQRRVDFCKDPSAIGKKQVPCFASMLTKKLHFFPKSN
An asterisk follows results filed as active.

For O=C1CCCC(O)=C1N=Nc1ccc2c(c1)OCO2 the results were FGF22 binding 0, SIRT5 inh 10, NSD2 inh 1, UCH37 DUB inh 20* and CASP6 VEID inh 9.
Screening Cc1[nH][nH]c(=O)c1C=Nc1ccc(C(F)(F)F)cc1 returned FGF22 binding 0, SIRT5 inh 1, NSD2 inh -1, UCH37 DUB inh 8 and CASP6 VEID inh 4.
`CCOC(=O)c1ccccc1NC(=O)c1ccc2c(SCC(=O)O)c3c(nc2c1)CCCC3` gave FGF22 binding 0, SIRT5 inh 22*, NSD2 inh 11, UCH37 DUB inh -6 and CASP6 VEID inh -4.
NC(=O)c1ccsc1NC(=O)COC(=O)CCOc1ccccc1 was read as FGF22 binding 0, SIRT5 inh 0, NSD2 inh 31, UCH37 DUB inh 3 and CASP6 VEID inh 3.
For CCOC(=O)CC1=NN(c2ccccc2)C(=O)/C1=C\c1ccc(N(C)C)cc1 the results were FGF22 binding 0, SIRT5 inh 113*, NSD2 inh 17, UCH37 DUB inh 2 and CASP6 VEID inh -1.
`CC(C)[C@H](NC(=O)c1ccccc1)C(=O)OCC(=O)/C=C1/N(C)c2ccccc2C1(C)C` gave FGF22 binding 44*, SIRT5 inh -3, NSD2 inh -2, UCH37 DUB inh 4 and CASP6 VEID inh -3.
O=C(Cc1cccnc1)N1CC(=O)N2[C@H](C1)[C@H](c1ccc(C#CC3CCCCC3)cc1)[C@@H]2CO was read as FGF22 binding 0, SIRT5 inh 3 and CASP6 VEID inh 4.
For C/C(CC(=O)Nc1ccc(C)c(Cl)c1)=N\NC(=O)Cc1ccccc1 the results were NSD2 inh 3.
CCCC#Cc1cnc2c(c1)C(=O)N([C@@H](C)CO)C[C@H](C)[C@@H](CN(C)C(=O)CN1CCOCC1)O2 was read as FGF22 binding 0, SIRT5 inh -9 and CASP6 VEID inh 4.
COc1ccc(/C=N/NC(=O)c2ccco2)cc1Cn1nc(C)cc1C was read as FGF22 binding 0, SIRT5 inh 34*, NSD2 inh -2 and CASP6 VEID inh 2.
COCC(=O)N1C[C@@H](C)[C@@H](OC)CN(C)C(=O)c2cc(NC(=O)c3cc(C)on3)ccc2OC[C@H]1C was read as FGF22 binding 0, SIRT5 inh 19* and CASP6 VEID inh 3.
For C/C=C(/C)C(=O)O[C@@H]1c2c(ccc3ccc(=O)oc23)OC(C)(C)[C@@H]1OC(=O)/C(C)=C\C the results were FGF22 binding 0, SIRT5 inh 31*, UCH37 DUB inh 2 and CASP6 VEID inh -6.
For Cc1cc(C)n(CC(=O)NNC(=O)COc2ccc(F)cc2Br)n1 the results were FGF22 binding 0, SIRT5 inh -1, NSD2 inh -2, UCH37 DUB inh 1 and CASP6 VEID inh 3.
Screening CCOC(=O)/C(=C/C1=CC(=C/N(C)C)/C(=O)O1)C(C)=O returned FGF22 binding 0, SIRT5 inh 6, NSD2 inh 0, UCH37 DUB inh 22* and CASP6 VEID inh 2.
`C[C@H](CO)N1C[C@H](C)[C@@H](CN(C)Cc2ccc3c(c2)OCO3)Oc2c(NC(=O)c3ccc(-c4nccs4)cc3)cccc2C1=O` gave FGF22 binding 0, SIRT5 inh 2 and CASP6 VEID inh 1.
Screening CC(C)(C)OC(=O)N1CCC(NC(=O)c2nc[nH]c2C(=O)N2CCc3ccccc3C2)CC1 returned FGF22 binding 0, UCH37 DUB inh 29* and CASP6 VEID inh 8.
CCC1(c2ccc(F)cc2)NC(=O)N(CC(=O)Nc2cccc(S(=O)(=O)N3CCCCC3)c2)C1=O (configuration not stated) was read as FGF22 binding 41, SIRT5 inh 15*, NSD2 inh -4 and CASP6 VEID inh 3.
Screening N#Cc1ccc(C(CC(=O)O)N2Cc3ccccc3C2=O)cc1 (configuration not stated) returned FGF22 binding 0, SIRT5 inh -3, NSD2 inh 1, UCH37 DUB inh 5 and CASP6 VEID inh 1.
Screening Cc1ccc(C=Nn2cnc3sc(C)c(C)c3c2=O)o1 returned UCH37 DUB inh 9.
Screening O=C(/C=C/c1ccco1)NC(=S)Nc1ccccc1N1CCCC1 returned NSD2 inh 4 and UCH37 DUB inh 5.
COc1ccc(N=C2S/C(=C\c3ccc(OCC(=O)O)cc3)C(=O)N2CCc2c[nH]c3ccccc23)cc1 was read as FGF22 binding 1, SIRT5 inh 50*, UCH37 DUB inh 10 and CASP6 VEID inh 83*.
Screening Cc1ccc(C(=O)O/N=C(\N)c2ccccn2)c(Cl)c1 returned FGF22 binding 0, SIRT5 inh 4, NSD2 inh -2, UCH37 DUB inh 2 and CASP6 VEID inh 4.
`CCC(C)(C)NC(=O)CN(C(=O)c1csnn1)c1ccccc1-c1ccccc1` gave FGF22 binding 43*, SIRT5 inh 2, NSD2 inh -6, UCH37 DUB inh 2 and CASP6 VEID inh 0.
CC=Cc1ccc2n(c1=O)C[C@H]1[C@H](CO)[C@@H](C(=O)NC3CCC3)N(CC)[C@@H]21 (mixture of isomers) was read as FGF22 binding 0, SIRT5 inh -1 and CASP6 VEID inh 1.
`COc1cc(Cl)c(C)cc1NC(=O)c1ccc2c(SCC(=O)O)c3c(nc2c1)CCCC3` gave FGF22 binding 0, SIRT5 inh -2, UCH37 DUB inh -24 and CASP6 VEID inh 17.
For CNC[C@H]1Oc2ccc(NC(=O)Nc3ccc(C(F)(F)F)cc3)cc2C(=O)N([C@H](C)CO)C[C@H]1C the results were FGF22 binding 0, SIRT5 inh -2 and CASP6 VEID inh -5.
Screening O=C(O)c1ccc(Nc2ccc([N+](=O)[O-])c3nonc23)cc1 returned FGF22 binding 0, SIRT5 inh 5, NSD2 inh 3, UCH37 DUB inh 24* and CASP6 VEID inh 14.
NC(=S)N=Nc1c(O)n(CC(=O)Nc2ccccc2)c2ccccc12 was read as FGF22 binding 0, SIRT5 inh 0, NSD2 inh 1, UCH37 DUB inh 3 and CASP6 VEID inh -1.
For C[C@@H]1CN([C@@H](C)CO)C(=O)c2cc(NC(=O)c3ccncc3)ccc2O[C@@H](C)CCCCO[C@@H]1CN(C)C(=O)CCC(F)(F)F the results were FGF22 binding 0.
